Measured values reported in ChEMBL document CHEMBL2203145, “Synthesis and structure-activity relationships of tri-substituted thiazoles as RAGE antagonists for the treatment of Alzheimer's disease” (Bioorg Med Chem Lett, 2012).
pIC50: −log10 of the molar value.

Experiments:
[1] = target: T1, Advanced glycosylation end product-specific receptor (Homo sapiens, UniProt Q15109); experiment: Antagonist activity at human biotinylated RAGE assessed as inhibition of amyloid beta binding at 10 uM after 60 mins by ELISA
In short: (§1)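 Biotinylated protein with Aβ in BSA-containing buffer incubated on a streptavidin-coated plate for 60 min at ambient temperature, then washed with TBS-T. Bound Aβ detected with HRP-conjugated 4G8 antibody (1:1000, TBS-T with 2.5% BSA) for 60 min at ambient temperature. Developed with TMB, stopped with sulfuric acid, absorbance read at 450 nm.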

[2] = target: T1, Advanced glycosylation end product-specific receptor; experiment: Antagonist activity at RAGE transfected in CHO cells assessed as inhibition of amyloid beta 42-induced NFkappaB activation at 1 uM after 18 hrs by luciferase reporter gene assay; type: functional, cell-based
In short: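 CHO-NF-κB-luciferase cells at 20,000 cells/well in Opti-MEM, incubated overnight, then treated with compound (1 µM) for 18 h at 37 °C with or without 5 µM Aβ42. Cells lysed in passive lysis buffer, lysate mixed with luciferase substrate, relative light units read on a luminometer.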

[3] = target: T1, Advanced glycosylation end product-specific receptor; experiment: Antagonist activity at human biotinylated RAGE assessed as inhibition of amyloid beta binding after 60 mins by ELISA; in short: as §1
[4] = target: Advanced glycosylation end product-specific receptor (Mus musculus) (UniProt Q62151); experiment: Antagonist activity at RAGE overexpressed in mouse bEND.3 cells assessed as inhibition of FITC-amyloid beta 42 transport across blood-brain barrier at 10 uM by fluorescence assay; type: functional, cell-based
In short: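 RAGE-overexpressing bEND.3 cells grown 3–4 days to confluence on inserts to form a tight-junction barrier; TEER taken as resistance minus blank-insert resistance, times insert area. Aβ transport across the monolayer measured with compound at 10 µM; reported as % inhibition.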

T1 sequence (Q15109 whole entry): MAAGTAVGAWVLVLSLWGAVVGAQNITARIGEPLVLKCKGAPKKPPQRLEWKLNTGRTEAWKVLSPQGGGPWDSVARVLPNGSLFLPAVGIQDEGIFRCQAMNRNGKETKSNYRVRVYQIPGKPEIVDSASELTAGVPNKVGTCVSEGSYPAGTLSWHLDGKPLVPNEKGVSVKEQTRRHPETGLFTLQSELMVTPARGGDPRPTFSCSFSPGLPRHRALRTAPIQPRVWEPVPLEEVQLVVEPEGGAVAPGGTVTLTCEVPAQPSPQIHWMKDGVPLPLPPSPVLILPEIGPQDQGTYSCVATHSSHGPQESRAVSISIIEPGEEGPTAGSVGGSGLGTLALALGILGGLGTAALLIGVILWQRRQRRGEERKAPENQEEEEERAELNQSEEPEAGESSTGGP
Chain of Advanced glycosylation end product-specific receptor (Mus musculus) (Q62151 whole entry): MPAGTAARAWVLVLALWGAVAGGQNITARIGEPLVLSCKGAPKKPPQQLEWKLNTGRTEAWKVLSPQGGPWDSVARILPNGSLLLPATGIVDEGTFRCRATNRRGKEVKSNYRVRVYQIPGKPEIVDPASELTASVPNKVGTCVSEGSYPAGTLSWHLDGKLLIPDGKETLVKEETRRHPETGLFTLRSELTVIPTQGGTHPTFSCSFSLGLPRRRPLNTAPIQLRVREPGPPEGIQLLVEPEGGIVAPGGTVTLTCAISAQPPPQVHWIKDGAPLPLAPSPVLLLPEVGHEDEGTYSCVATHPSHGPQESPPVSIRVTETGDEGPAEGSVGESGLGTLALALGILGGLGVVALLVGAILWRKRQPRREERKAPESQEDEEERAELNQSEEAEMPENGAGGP

| inhibition [1] | inhibition [2] | pIC50 [3] | inhibition [4] | Structure (SMILES) |
| --- | --- | --- | --- | --- |
| 59.2% | 11.7% | 5.74 | 64.3% | CCCCc1sc(-c2ccc(OCCCN3CCCCC3)cc2)nc1-c1ccc(Oc2ccc(Cl)cc2)cc1 |
| 60.2% |  | 5.25 |  | CCCCc1sc(NC(=O)c2ccc(OCCCN(CC)CC)cc2)nc1-c1ccc(Oc2ccc(Cl)cc2)cc1 |
| 48.1% |  |  |  | CCCCc1sc(C(=O)Nc2ccc(OCCCN(CC)CC)cc2)nc1-c1ccc(Oc2ccc(Cl)cc2)cc1 |
| 0.2% |  |  |  | CCCCc1sc(-c2ccc(Oc3ccc(Cl)cc3)cc2)nc1-c1ccc(O)cc1 |
| 53.9% | 4.9% | 5.94 | 61.5% | CCCCc1nc(-c2ccc(Oc3ccc(Cl)cc3)cc2)sc1-c1ccc(OCC2CCCN(CC)C2)cc1 (stereo unspecified) |
| 40.6% |  |  |  | CCCCc1sc(-c2ccc(OCCCN3CCOCC3)cc2)nc1-c1ccc(Oc2ccc(Cl)cc2)cc1 |
| 51.8% | 2.1% | 5.50 | 66.6% | CCCCc1sc(-c2ccc(OCCN(C)C)cc2)nc1-c1ccc(Oc2ccc(Cl)cc2)cc1 |
| 49.6% |  |  |  | CCCCc1nc(-c2ccc(OCCCN(CC)CC)cc2)sc1-c1ccc(Oc2ccc(Cl)cc2)cc1 |
| 64.2% | 2.5% | 6.04 | 39.5% | CCCCc1sc(-c2ccc(OCCN3CCCC3)cc2)nc1-c1ccc(Oc2ccc(Cl)cc2)cc1 |
| 54.7% | 17.2% | 5.92 | 68.6% | CCCCc1sc(-c2ccc(OCCN3CCN(C)CC3)cc2)nc1-c1ccc(Oc2ccc(Cl)cc2)cc1 |
| 47.8% |  |  |  | CCCCc1sc(-c2ccc(OCCCN3CCCC3)cc2)nc1-c1ccc(Oc2ccc(Cl)cc2)cc1 |
| 46.2% |  |  |  | CCCCc1sc(-c2ccc(OCCCN(C)C)cc2)nc1-c1ccc(Oc2ccc(Cl)cc2)cc1 |
| 22.9% |  |  |  | CCCCc1sc(-c2ccc(OCCN3CCOCC3)cc2)nc1-c1ccc(Oc2ccc(Cl)cc2)cc1 |
| 55.1% | 11.3% | 5.80 |  | CCCCc1sc(-c2ccc(OCCN(CC)CC)cc2)nc1-c1ccc(Oc2ccc(Cl)cc2)cc1 |
| 59.2% | 3.1% | 5.91 | 64.3% | CCCCc1sc(-c2ccc(OCCCN3CCN(C)CC3)cc2)nc1-c1ccc(Oc2ccc(Cl)cc2)cc1 |
| 47.7% |  |  |  | CCCCc1nc(-c2ccc(OCC3CCCN(CC)C3)cc2)sc1-c1ccc(Oc2ccc(Cl)cc2)cc1 (stereo unspecified) |
| 58.9% |  | 5.76 | 73.3% | CCCCc1sc(-c2ccc(OCCCN(CC)CC)cc2)nc1-c1ccc(Oc2ccc(Cl)cc2)cc1 |
| 60.1% | 13.5% | 5.98 | 55.3% | CCCCc1sc(-c2ccc(OCCN3CCCCC3)cc2)nc1-c1ccc(Oc2ccc(Cl)cc2)cc1 |
| 57.1% | 10.3% | 5.70 | 63.5% | CCCCc1nc(-c2ccc(Oc3ccc(Cl)cc3)cc2)sc1-c1ccc(OCCCN(CC)CC)cc1 |
| 60.9% |  | 6.26 |  | CCCCc1sc(Nc2ccc(OCCCN(CC)CC)cc2)nc1-c1ccc(Oc2ccc(Cl)cc2)cc1 |
| 57% |  | 5.95 | 71.7% | CCCCc1sc(-c2ccc(Oc3ccc(Cl)cc3)cc2)nc1-c1ccc(OCCCN(CC)CC)cc1 |
| 58% | 3% | 6.18 | 77.5% | CCCCc1sc(-c2ccc(OCC3CCCN(CC)C3)cc2)nc1-c1ccc(Oc2ccc(Cl)cc2)cc1 (stereo unspecified) |
| 2.4% |  |  |  | CCCCc1sc(-c2ccc(Oc3ccc(Cl)cc3)cc2)nc1-c1ccc(OCc2ccccc2)cc1 |
| 55.9% |  | 5.72 | 68.3% | CCCCc1sc(-c2ccc(Oc3ccc(Cl)cc3)cc2)nc1-c1ccc(OCC2CCCN(CC)C2)cc1 (stereo unspecified) |
